For experiment [1], the target named is T1, Estrogen receptor (Mus musculus) (UniProt P19785).
T1 sequence (whole entry): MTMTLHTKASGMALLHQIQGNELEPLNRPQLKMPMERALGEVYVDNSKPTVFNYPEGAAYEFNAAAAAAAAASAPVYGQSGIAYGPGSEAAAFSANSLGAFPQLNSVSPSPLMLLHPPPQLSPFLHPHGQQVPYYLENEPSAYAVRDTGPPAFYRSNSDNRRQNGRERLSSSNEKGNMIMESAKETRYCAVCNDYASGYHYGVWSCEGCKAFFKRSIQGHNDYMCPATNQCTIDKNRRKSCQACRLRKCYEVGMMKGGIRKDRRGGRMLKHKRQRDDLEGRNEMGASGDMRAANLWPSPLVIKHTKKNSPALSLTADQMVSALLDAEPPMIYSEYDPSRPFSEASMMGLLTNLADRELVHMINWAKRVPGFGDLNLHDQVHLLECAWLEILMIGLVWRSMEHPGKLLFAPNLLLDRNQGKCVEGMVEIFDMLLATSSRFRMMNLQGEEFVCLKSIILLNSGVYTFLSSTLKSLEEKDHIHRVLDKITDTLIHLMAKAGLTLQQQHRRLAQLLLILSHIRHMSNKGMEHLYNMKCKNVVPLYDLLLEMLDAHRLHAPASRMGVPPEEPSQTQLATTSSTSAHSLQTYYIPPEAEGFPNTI
The experiment can be described thus: Displacement of [6,7-3H]-17beta-estadiol from estrogen receptor in Tuck No. 1 mouse uterine cytosol at 10 molar ratio of compound/radioligand incubated 15 mins prior to radioligand addition measured after 1 hr by liquid scintillation counting relative to control. Particulars: Uterus. In outline: (§1)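 Uterine cytosol is the 105 000g, 1 h, 4-5 °C supernatant of homogenates from mice ovariectomized one week earlier, prepared in Tris 0.01 M pH 7.4 with EDTA and DTT. Compound is preincubated with cytosol 15 min at 5-7 °C, then [6,7-3H]-estradiol (0.5 × 10^-12 g mol) is added for 1 h. Samples are run on 10-30% sucrose gradients. Inhibition is calculated from 8S-peak cpm normalized to total cpm versus control.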

Experiment [2] relates to Mus musculus. Description: Antiestrogenic activity in immature Tuck No. 1 mouse assessed as reduction of 17beta-estradiol-induced mean uterine weight at 10 molar ratio of compound/17beta-estradiol, sc qd for 3 days (reference value: 25.5 +/- 1.9 mg). Format: functional.
Experiment [3] addresses T1, Estrogen receptor (Mus musculus). The experiment can be described thus: Displacement of [6,7-3H]-17beta-estadiol from estrogen receptor in Tuck No. 1 mouse uterine cytosol at 1000 molar ratio of compound/radioligand incubated 15 mins prior to radioligand addition measured after 1 hr by liquid scintillation counting relative to control. Particulars: Uterus. The method, boiled down:
as §1

For experiment [4], the system named is Mus musculus. The experiment can be described thus: Antiestrogenic activity in immature Tuck No. 1 mouse assessed as reduction of 17beta-estradiol-induced mean uterine weight at 100 molar ratio of compound/17beta-estradiol, sc qd for 3 days (reference value: 25.5 +/- 1.9 mg). It is filed as functional.
The test system of experiment [5] is Rattus norvegicus. The experiment can be described thus: Antiestrogenic activity in immature Wistar rat assessed as reduction of 17beta-estradiol-induced mean uterine weight at 3.16 molar ratio of compound/17beta-estradiol, sc qd for 3 days (reference value: 64.4 +/- 3.5 mg). It is filed as functional. In outline: (§2)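 Immature Wistar rats, randomized into groups of 5-6, injected sc daily for 3 days with arachis oil vehicle, 17β-estradiol alone or estradiol plus test compound. Estradiol and compound are given as two separate injections. Estradiol total dose […]. Read-out is uterine weight, reported as mean ± SEM in mg.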

Experiment [6] addresses T1, Estrogen receptor (Mus musculus). The experiment can be described thus: Displacement of [6,7-3H]-17beta-estadiol from estrogen receptor in Tuck No. 1 mouse uterine cytosol at 3.16 molar ratio of compound/radioligand incubated 15 mins prior to radioligand addition measured after 1 hr by liquid scintillation counting relative to control. Particulars: Uterus. In outline:
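Uteri from Tuck No. 1 mice (6 weeks old, ovariectomized, used 1 week later) pulverized and homogenized at 4 °C in 0.01 M Tris pH 7.4 with EDTA and dithiothreitol; 105000g, 1 h cytosol. Compound preincubated with cytosol 15 min at 5-7 °C, then [6,7-3H]-estradiol added for 1 h. 10-30% sucrose gradients spun 275000g, 15 h; % inhibition computed from 8S-peak cpm normalized to total gradient cpm versus control.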

For experiment [7] the target is unchanged. The experiment can be described thus: Displacement of [6,7-3H]-17beta-estadiol from estrogen receptor in Tuck No. 1 mouse uterine cytosol at 1 molar ratio of compound/radioligand incubated 15 mins prior to radioligand addition measured after 1 hr by liquid scintillation counting relative to control. Particulars: Uterus. In outline:
as §1

Experiment [8] concerns Rattus norvegicus. The experiment can be described thus: Antiestrogenic activity in immature Wistar rat assessed as reduction of 17beta-estradiol-induced mean uterine weight at 10 molar ratio of compound/17beta-estradiol, sc qd for 3 days (reference value: 64.4 +/- 3.5 mg). Format: functional. In outline: as §2
Experiment [9] concerns the target T1, Estrogen receptor (Mus musculus). Description: Displacement of [6,7-3H]-17beta-estadiol from estrogen receptor in Tuck No. 1 mouse uterine cytosol at 100 molar ratio of compound/radioligand incubated 15 mins prior to radioligand addition measured after 1 hr by liquid scintillation counting relative to control. Particulars: Uterus. In outline: as §1
The test system of experiment [10] is Mus musculus. The experiment can be described thus: Antiestrogenic activity in immature Tuck No. 1 mouse assessed as reduction of 17beta-estradiol-induced mean uterine weight at 1000 molar ratio of compound/17beta-estradiol, sc qd for 3 days (reference value: 25.5 +/- 1.9 mg). It is filed as functional.
Experiment [11] has as its system Rattus norvegicus. The experiment can be described thus: Antiestrogenic activity in immature Wistar rat assessed as reduction of 17beta-estradiol-induced mean uterine weight at 200 molar ratio of compound/17beta-estradiol, sc qd for 3 days (reference value: 64.4 +/- 3.5 mg). Format: functional. In outline: as §2

The results in this text go back to ChEMBL document CHEMBL3244009, “Potential steroidal antiestrogens” (1977).

Take `C[C@]12CC[C@@H]3c4ccc(O)cc4/C(=N\N4C(=N)SCC4=O)C[C@H]3[C@@H]1CC[C@@H]2O`: the Activity in experiment [1] turned out to be 84%; in experiment [2], 28.4 mg.

Regarding `CCN(CC)CCOc1ccc2c(c1)C(c1ccccc1)=C[C@@H]1[C@@H]2CC[C@]2(C)[C@@H](O)CC[C@@H]12`, in experiment [3], the Activity worked out at 101%.

Take `Cc1cc(OCCN(C)C)cc2c1[C@H]1CC[C@]3(C)[C@@H](O)CC[C@H]3[C@@H]1C=C2c1ccccc1`: the Activity in [3] is 88%.

As to `C[C@]12CC[C@@H]3c4ccc(O)cc4/C(=N\NC(N)=S)C[C@H]3[C@@H]1CC[C@@H]2O`, the Activity in [1] amounted to 54%; in [4] it was 34.3 mg; in [5], 77.7 mg.

For `C[C@]12CC[C@@H]3c4ccc(O)cc4C(=O)C[C@H]3[C@@H]1CC[C@@H]2O`, the Activity in experiment [6] turned out to be 38%.

As for `CCN(CC)CCOc1ccc2c(c1)C(Cc1ccccc1)=C[C@@H]1[C@@H]2CC[C@]2(C)[C@@H](O)CC[C@@H]12`, in [3], the Activity came out at 89%.

On to `C[C@]12CC[C@@H]3c4ccc(O)cc4C(c4ccccc4)=C[C@H]3[C@@H]1CC[C@@H]2O`, for which the Activity is 13% in [6]; 3% in [1]; 66% in [7]; 28.6 mg in [2]; 74.1 mg in [8].

Consider `CN(C)CCOc1ccc2c(c1)C(=O)C[C@@H]1[C@@H]2CC[C@]2(C)[C@@H](O)CC[C@@H]12`, for which, in experiment [3], the Activity is 66%.

For the molecule `Cc1cc(O)cc2c1[C@H]1CC[C@]3(C)[C@@H](O)CC[C@H]3[C@@H]1C=C2c1ccccc1`, the Activity in [3] amounted to 18%; in experiment [9], 87%; in [10], 32.9 mg; in experiment [11], 97.1 mg.

On to `Cc1cc(O)cc2c1[C@H]1CC[C@]3(C)[C@@H](O)CC[C@H]3[C@@H]1CC2=O`, for which the Activity came to 14% in experiment [3] and 38% in experiment [9].

As to `CN(C)CCOc1ccc2c(c1)C(c1ccccc1)=C[C@@H]1[C@@H]2CC[C@]2(C)[C@@H](O)CC[C@@H]12`, the Activity in [3] was 103%.
